Reference: ChEMBL document CHEMBL5712078, “BRD9 Inhibition, Alone or in Combination with Cytostatic Compounds as a Therapeutic Approach in Rhabdoid Tumors” (Int J Mol Sci, 2017)
Active and inactive are the calls of the source. The calls are words filed in the database; no cut-off is given here.

How the values were obtained:
CHLA-266 [1] = assay: Anti-proliferative activity against human CHLA-266 cells assessed as cell viability incubated for 144 hrs by MTT assay; format: functional, cell-based; conditions: CHLA-266, 144 h
Summary of the method: (§1)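 MTT proliferation assay. Cells were seeded at 3000 (BT16, KD, G401) or 5000 (BT12, Chla266) cells per well and drug was added after 24 h, final 0.001–100 µM. Read at 72 or 144 h; 144 h wells got fresh medium and drug on day 3. MTT for 3 h, formazan dissolved in isopropanol/0.04 N HCl, absorbance at 570/630 nm. Technical triplicates, ≥3 independent runs, IC50 derived.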

BT-12 [2] = assay: Induction of cell cycle arrest in human BT-12 cells assessed as accumulation of cells at G1 phase incubated for 72 hrs by flow cytometry analysis; format: functional, cell-based; conditions: dose 5-20 µM
Summary of the method: (§2)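 Cell cycle. Seeding and 72 h treatment as for the apoptosis assay, with I-BRD9 or BI-9564 at 0, 5, 10 or 20 µM final. A 100 µL cell suspension was stained with DAPI and read by flow cytometry. Percentage of cells in G1, n ≥3, mean ± SD, one-way ANOVA versus control.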

G-401 [3] = assay: Induction of apoptosis in human G-401 cells assessed as necrotic cells at 5 uM incubated for 72 hrs by flow cytometry analysis (Rvb= 6.2+/-0.8 %); format: functional
Summary of the method: (§3)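 Annexin V/PI flow assay. G401 at 10,000 cells/mL and BT12 or Chla266 at 30,000 cells/mL were seeded in 12-well plates. Next day medium was replaced with medium holding I-BRD9 or BI-9564 at 0, 5, 10 or 20 µM final for 72 h. Cells were washed in PBS, stained with FITC-Annexin V and propidium iodide for 15 min in the dark at room temperature, then read by flow cytometry. Percentage of dead cells, n ≥3, mean ± SD, one-way ANOVA versus control.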

BT-12 [4] = assay: Anti-proliferative activity against human BT-12 cells assessed as cell viability incubated for 144 hrs by MTT assay; format: functional, cell-based; conditions: BT-12, 144 h; summary of the method: as §1
BT-12 [5] = assay: Induction of cell cycle arrest in human BT-12 cells assessed as accumulation of cells at G1 phase at 20 uM incubated for 72 hrs by flow cytometry analysis (reference value: 65+/-3.9%); format: functional; summary of the method: as §2
G-401 [6] = assay: Induction of apoptosis in human G-401 cells assessed as necrotic cells incubated for 72 hrs by flow cytometry analysis; format: functional, cell-based; conditions: dose 5-20 µM; summary of the method: as §3
G-401 [7] = assay: Induction of cell cycle arrest in human G-401 cells assessed as accumulation of cells at G1 phase at 5 uM incubated for 72 hrs by flow cytometry analysis (reference value: 51.7+/-2%); format: functional
Summary of the method: (§4)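 72 h DAPI flow-cytometry cell-cycle assay. Chla266 in IMDM/20% FBS seeded at 30,000 cells/mL; G401 in DMEM/10% FBS at 10,000 cells/mL; 1 mL/well, 37 °C, 5% CO2. Next day the medium was replaced with inhibitor at final 0, 5, 10 or 20 µM. Cells were harvested, PBS-washed, and the G1 percentage was read. n ≥ 3, mean ± SD, one-way ANOVA vs control.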

G-401 [8] = assay: Induction of apoptosis in human G-401 cells assessed as necrotic cells at 20 uM incubated for 72 hrs by flow cytometry analysis (Rvb= 6.2+/-0.8 %); format: functional; summary of the method: as §3
BT-12 [9] = assay: Induction of cell cycle arrest in human BT-12 cells assessed as accumulation of cells at G1 phase at 10 uM incubated for 72 hrs by flow cytometry analysis (reference value: 65+/-3.9%); format: functional; summary of the method: as §2
G-401 [10] = assay: Induction of apoptosis in human G-401 cells assessed as necrotic cells at 10 uM incubated for 72 hrs by flow cytometry analysis (Rvb= 6.2+/-0.8 %); format: functional; summary of the method: as §3
CHLA-266 [11] = assay: Induction of apoptosis in human CHLA-266 cells assessed as necrotic cells at 10 uM incubated for 72 hrs by flow cytometry analysis (Rvb= 5.4+/-1.0 %); format: functional; summary of the method: as §3
BT-12 [12] = assay: Induction of apoptosis in human BT-12 cells assessed as necrotic cells at 10 uM incubated for 72 hrs by flow cytometry analysis (reference value: 10.1+/-2.2%); format: functional; summary of the method: as §3
[13] = Anti-proliferative activity against human KD cells assessed as cell viability incubated for 72 hrs by MTT assay; format: functional, cell-based; summary of the method: as §1
CHLA-266 [14] = assay: Induction of cell cycle arrest in human CHLA-266 cells assessed as accumulation of cells at G1 phase at 20 uM incubated for 72 hrs by flow cytometry analysis (reference value: 74.1+/-3.2%); format: functional; summary of the method: as §2
G-401 [15] = assay: Anti-proliferative activity against human G-401 cells assessed as cell viability incubated for 144 hrs by MTT assay; format: functional, cell-based; conditions: G-401, 144 h; summary of the method: as §1
BT-12 [16] = assay: Induction of apoptosis in human BT-12 cells assessed as necrotic cells incubated for 72 hrs by flow cytometry analysis; format: functional, cell-based; conditions: dose 5-20 µM; summary of the method: as §3
G-401 [17] = assay: Anti-proliferative activity against human G-401 cells assessed as cell viability incubated for 72 hrs by MTT assay; format: functional, cell-based; conditions: G-401, 72 h; summary of the method: as §1
CHLA-266 [18] = assay: Induction of apoptosis in human CHLA-266 cells assessed as necrotic cells at 5 uM incubated for 72 hrs by flow cytometry analysis (Rvb= 5.4+/-1.0%); format: functional; summary of the method: as §3
BT-12 [19] = assay: Anti-proliferative activity against human BT-12 cells assessed as cell viability incubated for 72 hrs by MTT assay; format: functional, cell-based; conditions: BT-12, 72 h; summary of the method: as §1
CHLA-266 [20] = assay: Anti-proliferative activity against human CHLA-266 cells assessed as cell viability incubated for 72 hrs by MTT assay; format: functional, cell-based; conditions: CHLA-266, 72 h; summary of the method: as §1
BT-12 [21] = assay: Induction of apoptosis in human BT-12 cells assessed as necrotic cells at 20 uM incubated for 72 hrs by flow cytometry analysis (Rvb=10.1+/-2.2%); format: functional; summary of the method: as §3
[22] = Anti-proliferative activity against human KD cells assessed as cell viability incubated for 144 hrs by MTT assay; format: functional, cell-based; summary of the method: as §1
BT-12 [23] = assay: Induction of apoptosis in human BT-12 cells assessed as necrotic cells at 5 uM incubated for 72 hrs by flow cytometry analysis (reference value: 10.1+/-2.2%); format: functional; summary of the method: as §3
[24] = Anti-proliferative activity against human BT-16 cells assessed as cell viability incubated for 72 hrs by MTT assay; format: functional, cell-based; conditions: BT-16, 72 h; summary of the method: as §1
G-401 [25] = assay: Induction of cell cycle arrest in human G-401 cells assessed as accumulation of cells at G1 phase incubated for 72 hrs by flow cytometry analysis; format: functional, cell-based; conditions: dose 5-20 µM; summary of the method: as §4
CHLA-266 [26] = assay: Induction of cell cycle arrest in human CHLA-266 cells assessed as accumulation of cells at G1 phase incubated for 72 hrs by flow cytometry analysis; format: functional, cell-based; conditions: dose 5-20 µM; summary of the method: as §4
CHLA-266 [27] = assay: Induction of apoptosis in human CHLA-266 cells assessed as necrotic cells incubated for 72 hrs by flow cytometry analysis; format: functional, cell-based; conditions: dose 5-20 µM; summary of the method: as §3
CHLA-266 [28] = assay: Cytotoxicity against human CHLA-266 cells assessed as change in cell viability at 5 to 20 uM treated for 72 hrs; format: functional, cell-based; conditions: dose 5-20 µM; summary of the method: as §3
BT-12 [29] = assay: Induction of cell cycle arrest in human BT-12 cells assessed as accumulation of cells at G1 phase at 5 uM incubated for 72 hrs by flow cytometry analysis (reference value: 65+/-3.9%); format: functional; summary of the method: as §2
CHLA-266 [30] = assay: Induction of cell cycle arrest in human CHLA-266 cells assessed as accumulation of cells at G1 phase at 10 uM incubated for 72 hrs by flow cytometry analysis (Rvb =74.1+/-3.2%); format: functional; summary of the method: as §2
CHLA-266 [31] = assay: Induction of apoptosis in human CHLA-266 cells assessed as necrotic cells at 20 uM incubated for 72 hrs by flow cytometry analysis (Rvb= 5.4+/-1.0 %); format: functional; summary of the method: as §3
CHLA-266 [32] = assay: Induction of cell cycle arrest in human CHLA-266 cells assessed as accumulation of cells at G1 phase at 5 uM incubated for 72 hrs by flow cytometry analysis (reference value: 74.1+/-3.2%); format: functional; summary of the method: as §2
G-401 [33] = assay: Induction of cell cycle arrest in human G-401 cells assessed as accumulation of cells at G1 phase at 10 uM incubated for 72 hrs by flow cytometry analysis (reference value: 51.7+/-2%); format: functional; summary of the method: as §4

IC50 (BT-12 [4]): 17.2 µM
IC50 (BT-12 [19]): > 100 µM
SMILES: COc1cc(-c2cn(C)c(=O)c3cnccc23)c(OC)cc1CN(C)C
IC50 (CHLA-266 [1]): 33.7 µM
Activity (BT-12 [2]): Dose-Dependent Effect
Activity (G-401 [3]): 6.8%
Activity (BT-12 [5]): 78.9%
Activity (G-401 [6]): Dose-Dependent Effect
Activity (G-401 [7]): 57.6%
Activity (G-401 [8]): 7.6%
Activity (BT-12 [9]): 74%
Activity (G-401 [10]): 7.3%
Activity (CHLA-266 [11]): 11%
Activity (BT-12 [12]): 15.9%
IC50 [13]: 22.3 µM
Activity (CHLA-266 [14]): 83.6%
IC50 (G-401 [15]): 10.8 µM
Activity (BT-12 [16]): Dose-Dependent Effect
IC50 (G-401 [17]): 12.5 µM
Activity (CHLA-266 [18]): 10%
IC50 (CHLA-266 [20]): > 100 µM
Activity (BT-12 [21]): 17.3%
IC50 [22]: 10.8 µM
Activity (BT-12 [23]): 14.2%
IC50 [24]: 15.9 µM
Activity (G-401 [25]): Dose-Dependent Effect
Activity (CHLA-266 [26]): Dose-Dependent Effect
Activity (CHLA-266 [27]): Dose-Dependent Effect
Activity (CHLA-266 [28]): Active
Activity (BT-12 [29]): 73.1%
Activity (CHLA-266 [30]): 81.2%
Activity (CHLA-266 [31]): 12.9%
Activity (CHLA-266 [32]): 80%
Activity (G-401 [33]): 59.5%
